The source made the active and inactive calls. No cut-off for these calls is given here.
What was measured:
P388 = experiment: Inhibition of P388 leukemia cells growth in culture; assay type: functional, cell-based; settings: Mus musculus
Procedure, shortened: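 P388 leukemia cells in exponential growth were exposed to drug for 70 h. IC50 is the micromolar concentration that reduces cell growth to 50% of control values.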

Mus musculus [1] = experiment: Percentage increase in lifespan of P388 tumor-bearing mice compared with tumor-bearing controls at optimal dose of 65 mg/kg/day; NA=Not active; assay type: functional, organism-based
Procedure, shortened: (§1)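 Mice were inoculated ip with 10^6 P388 leukemia cells. Drug was given ip on days 1, 5 and 9 in 0.1 mL of 30% v/v EtOH-water, with dose in mg/kg/day. Optimal dose was determined, and ILS is the % lifespan increase over tumor-bearing controls at that dose.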

Nucleic Acid = experiment: Inhibitory concentration against ethidium bromide binding to [poly(dA-dT)] [poly(dA-dT)]; assay type: nucleic-acid assay
Procedure, shortened: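 Fluorometric ethidium displacement using poly[d(A-T)]. C50 is the micromolar ligand concentration that displaces 50% of previously bound ethidium. For intercalators it is inversely proportional to the ligand–DNA association constant.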

Mus musculus [2] = experiment: Optimal dose required to inhibit P388 leukemia cells when administered intraperitoneally in mice; assay type: functional; procedure, shortened: as §1
Mus musculus [3] = experiment: Percentage increase in lifespan of P388 tumor-bearing mice compared with tumor-bearing controls at optimal dose of 65 mg/kg/day; assay type: functional
Mus musculus [4] = experiment: Percentage increase in lifespan of P388 tumor-bearing mice compared with tumor-bearing controls at optimal dose of 150 mg/kg/day; NA = Not active; assay type: functional, organism-based; procedure, shortened: as §1
Mus musculus [5] = experiment: Percentage increase in lifespan of P388 tumor-bearing mice compared with tumor-bearing controls at optimal dose of 65 mg/kg/day; NA= Not active; assay type: functional, organism-based; procedure, shortened: as §1

SMILES | IC50 (P388) [nM] | C50 (Nucleic Acid) [µM] | ILS (Mus musculus [1]) | OD (Mus musculus [2]) [mg/kg/day] | ILS at 65 mg/kg/day (Mus musculus [3]) [%] | ILS (Mus musculus [4]) | ILS (Mus musculus [5])
CN(C)CCNC(=O)c1cccc2cc3cccnc3nc12 | 490 | 7.6 | inactive | – | – | – | –
CN(C)CCNC(=O)c1cccc2c(O)c3cccc([N+](=O)[O-])c3nc12 | 83 | 2.4 | – | 45 | 65 | – | –
CN(C)CCNC(=O)c1cc([N+](=O)[O-])cc2c(O)c3cccnc3nc12 | 1300 | 11 | – | – | – | – | –
CN(C)CCNC(=O)c1cccc2cc3ccncc3nc12 | 8300 | 4.6 | – | – | – | – | –
CN(C)CCNC(=O)c1ccc([N+](=O)[O-])c2cc3cccnc3nc12 | 150 | 2.1 | – | 20 | – | – | inactive
CN(C)CCNC(=O)c1cccc2cc3ncccc3nc12 | 4400 | 11.1 | – | – | 48 | – | –
C(=N/NC1=NCCN1)/c1cccc2cc3cccnc3nc12 | 12000 | 5 | – | – | – | – | –
CN(C)CCNC(=O)c1ccc([N+](=O)[O-])c2c(O)c3cccnc3nc12 | 18 | 10.4 | – | 65 | 31 | – | –
CN(C)CCNC(=O)c1cccc2c(O)c3cc([N+](=O)[O-])ccc3nc12 | 3500 | 5.9 | – | – | – | – | –
CN(C)CCNC(=O)c1cccc2c(O)c3cnccc3nc12 | > 40000 | – | – | – | – | – | –
Oc1c2cccnc2nc2c(/C=N\NC3=NCCN3)cccc12 | 22000 | 4 | – | – | – | – | –
C(=N/NC1=NCCN1)/c1cccc2cc3cnccc3nc12 | 12300 | 6.6 | – | – | – | – | –
CN(C)CCNC(=O)c1cccc2cc3ccccc3nc12 | 110 | 5 | – | – | 91 | – | –
CN(C)CCn1c(=O)c2cccc3c(=O)c4ccncc4n(c1=O)c32 | > 40000 | 10.7 | – | – | – | – | –
CN(C)CCNC(=O)c1ccc([N+](=O)[O-])c2c(O)c3cnccc3nc12 | 1000 | 6.2 | – | – | – | – | –
C[N+](C)(C)CC(=O)N/N=C\c1cccc2c(O)c3cccnc3nc12 | > 40000 | 7.3 | – | – | – | – | –

Second part, led by results:

IC50 (P388) [nM] | C50 (Nucleic Acid) [µM] | SMILES | ILS (Mus musculus [1]) | OD (Mus musculus [2]) [mg/kg/day] | ILS at 65 mg/kg/day (Mus musculus [3]) [%] | ILS (Mus musculus [4]) | ILS (Mus musculus [5])
5500 | 27.7 | CN(C)CCNC(=O)c1cccc2c(O)c3cccnc3nc12 | – | – | – | inactive | –
25000 | 5.9 | C(=N/NC1=NCCN1)/c1cccc2cc3ccncc3nc12 | – | – | – | – | –
1650 | 11.1 | C[N+](C)(C)CC(=O)N/N=C\c1cccc2cc3cccnc3nc12 | – | 65 | – | – | inactive
910 | 4.5 | CN(C)CCNC(=O)c1cc([N+](=O)[O-])cc2c(O)c3ccccc3nc12 | – | 45 | – | – | inactive
85 | 3.1 | CN(C)CCNC(=O)c1ccc([N+](=O)[O-])c2cc3ncccc3nc12 | – | 45 | – | – | inactive
550 | 23 | CN(C)CCNC(=O)C1=CC=C([N+](=O)[O-])C2C(=O)c3ccccc3N=C12 (stereo unspecified) | – | – | – | – | –
5000 | 4.4 | CN(C)CCNC(=O)c1ccc([N+](=O)[O-])c2cc3cnccc3nc12 | – | – | – | – | –
1200 | 4.1 | CN(C)CCNC(=O)c1cccc2c(O)c3ccc([N+](=O)[O-])cc3nc12 | – | 65 | – | – | inactive
> 40000 | 9.6 | Oc1c2cccc(/C=N\NC3=NCCN3)c2nc2cccnc12 | – | – | – | – | –
1700 | 15 | CN(C)CCNC(=O)c1cccc2c(=O)c3ccccc3[nH]c12 | – | – | – | inactive | –
3300 | 5.4 | C(=N/NC1=NCCN1)/c1cccc2cc3ncccc3nc12 | – | 45 | – | – | inactive
> 40000 | 18.5 | CN(C)CCNC(=O)c1cccc2c(O)c3ccncc3nc12 | – | – | – | – | –

— ChEMBL document CHEMBL1127621, “Electron-deficient DNA-intercalating agents as antitumor drugs: aza analogues of the experimental clinical agent N-[2-(dimethylamino)ethyl]acridine-4-carboxamide” (J Med Chem, 1994)
